By IC50 is commonly meant the concentration that gives 50% inhibition. A low value points to greater potency.

Experiment [1] addresses Kappa-type opioid receptor (Cavia porcellus, UniProt P41144). Put plainly: Displacement of 0.5 nM [3H]bremazocine from guinea pig brain membrane opioid receptor kappa with 100 nM DAGO and 100 nM DPDPE. Put shortly: (§1)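 Crude guinea pig brain membrane homogenate. Compounds as free amine in 50% acetic acid, serially diluted in water; nine concentrations in competition with radioligand ([3H]DAGO for μ; [3H]bremazocine plus unlabeled DAGO and DPDPE for κ). Incubated in 50 mM Tris-HCl pH 7.4, 25 °C, 1 h. Then GF/B filtration, two cold buffer rinses, scintillation counting. IC50 by log-probit analysis.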

In experiment [2] the target is Opioid receptors; mu/kappa/delta. Kind of experiment: Inhibition of 0.5 nM [3H]bremazocine binding to guinea pig brain membrane opioid receptors. Also noted: species or system Cavia porcellus.
Experiment [3] addresses Mu-type opioid receptor (Cavia porcellus, UniProt P97266). Put plainly: inhibition of 1.0 nM [3H]- DAGO binding to guinea pig brain membrane opioid receptor mu. The method in brief:
as §1

For experiment [4], the target named is T1, Opioid receptors; mu/kappa/delta (Homo sapiens) (UniProt P41145+P41143+P35372). Put plainly: Compound was evaluated for the percent recovery of 0.5 nM of [3H]- bremazocine binding to total opioid receptor in unwashed guinea pig brain membranes at 50 (nM) concentration of the compound. The experiment is classed as cell membranes. The following applies: Cavia porcellus, Membrane, target entry is the homologue from another species.
T1 sequence (P35372 whole entry, looked up): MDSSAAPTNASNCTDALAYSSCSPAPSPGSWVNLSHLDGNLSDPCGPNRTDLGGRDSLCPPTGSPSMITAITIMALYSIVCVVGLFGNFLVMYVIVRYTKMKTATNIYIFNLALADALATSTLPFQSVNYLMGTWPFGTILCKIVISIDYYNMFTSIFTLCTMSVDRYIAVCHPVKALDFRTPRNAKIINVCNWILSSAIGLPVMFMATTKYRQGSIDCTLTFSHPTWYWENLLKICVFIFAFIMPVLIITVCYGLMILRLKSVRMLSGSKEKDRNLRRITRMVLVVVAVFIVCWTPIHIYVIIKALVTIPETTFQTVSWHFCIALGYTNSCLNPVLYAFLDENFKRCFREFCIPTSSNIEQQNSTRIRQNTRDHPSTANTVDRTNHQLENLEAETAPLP
T1 sequence (P41143 whole entry, looked up): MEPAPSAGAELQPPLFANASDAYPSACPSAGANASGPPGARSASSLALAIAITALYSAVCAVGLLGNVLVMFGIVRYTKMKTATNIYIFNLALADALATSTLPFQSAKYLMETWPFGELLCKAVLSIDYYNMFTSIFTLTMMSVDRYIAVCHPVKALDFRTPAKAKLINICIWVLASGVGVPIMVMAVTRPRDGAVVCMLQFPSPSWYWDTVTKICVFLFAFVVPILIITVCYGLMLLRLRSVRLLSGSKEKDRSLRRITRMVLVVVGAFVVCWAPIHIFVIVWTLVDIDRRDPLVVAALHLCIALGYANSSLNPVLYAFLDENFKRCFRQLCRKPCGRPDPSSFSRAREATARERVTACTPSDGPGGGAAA
T1 sequence (P41145 whole entry, looked up): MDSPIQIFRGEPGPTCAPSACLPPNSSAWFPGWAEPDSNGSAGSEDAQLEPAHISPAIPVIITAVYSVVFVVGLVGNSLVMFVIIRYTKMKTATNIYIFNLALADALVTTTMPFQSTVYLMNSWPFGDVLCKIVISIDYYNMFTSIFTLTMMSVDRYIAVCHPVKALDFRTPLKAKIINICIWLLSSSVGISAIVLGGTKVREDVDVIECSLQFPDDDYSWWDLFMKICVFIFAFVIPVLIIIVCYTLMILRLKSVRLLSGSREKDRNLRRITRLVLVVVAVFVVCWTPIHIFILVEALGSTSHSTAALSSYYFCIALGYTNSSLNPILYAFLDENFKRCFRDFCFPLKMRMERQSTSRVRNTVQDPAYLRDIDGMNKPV

Experiment [5] deals with T1, Opioid receptors; mu/kappa/delta (Homo sapiens). Kind of experiment: Compound was evaluated for the percent recovery of 0.5 nM of [3H]- bremazocine binding to total opioid receptor in washed guinea pig brain membranes at 50 (nM) concentration of the compound. The experiment is classed as cell membranes. The following applies: Cavia porcellus, Membrane, target entry is the homologue from another species. Put shortly:
(§2)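 Guinea pig brain membranes were exposed to ligand for 1 h at 25 °C. Washing: 4-fold dilution with buffer, 20000g for 15 min, pellet resuspended in 3 volumes of buffer, 37 °C for 15 min, recentrifuged, resuspended in the original volume. Rebinding with the named radioligand in Tris-HCl pH 7.4, 25 °C, 1 h, filtration, scintillation. Reported as percent recovery.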

Experiment [6] shares this target. Put plainly: Compound was evaluated for the percent recovery of 0.5 nM of [3H]- bremazocine binding to total opioid receptor in guinea pig brain membranes at 50 (nM) concentration protection by 1 uM Naloxone. The experiment is classed as cell membranes. Conditions: Cavia porcellus, Membrane, target entry is the homologue from another species. The method in brief: (§3)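 Membranes were then washed (4-fold dilution, 20000g for 15 min, 37 °C for 15 min in 3 volumes, recentrifuged) and assayed with the named radioligand by filtration binding. Reported as percent recovery.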

Experiment [7] concerns the target Mu-type opioid receptor (Cavia porcellus) (UniProt P97266). Put plainly: Compound was evaluated for the percent recovery of 1.0 nM of [3H]- DAGO binding to opioid receptor mu in guinea pig brain membranes at 10 (nM) concentration protection by 1 uM Naloxone. The experiment is classed as cell membranes. The following applies: Membrane. Put shortly:
as §3

For experiment [8] the target is unchanged. Kind of experiment: Compound was evaluated for the percent recovery of 1.0 nM of [3H]- DAGO binding to opioid receptor mu in un washed guinea pig brain membranes at 10 (nM) concentration. Conditions: Membrane.
Experiment [9] shares this target. Kind of experiment: Compound was evaluated for the percent recovery of 1.0 nM of [3H]- DAGO binding to opioid receptor mu in washed guinea pig brain membranes at 10 (nM) concentration. The following applies: Membrane. The experiment is classed as cell membranes. Put shortly:
as §2

In experiment [10] the target is Delta-type opioid receptor (Homo sapiens) (UniProt P41143). Kind of experiment: Compound was evaluated for the percent recovery of 1.0 nM of [3H]- DPDPE binding to Opioid receptor delta 1 in guinea pig brain membranes at 22(nM) concentration protection by 1 uM Naloxone. The experiment is classed as cell membranes. Conditions: Cavia porcellus, Membrane, target entry is the homologue from another species. Put shortly:
as §3

The target of experiment [11] is T1, Opioid receptors; mu/kappa/delta (Homo sapiens). Put plainly: Compound was evaluated for the percent recovery of 0.5 nM of [3H]- bremazocine binding to of total opioid receptor in washed guinea pig brain membranes at 50 (nM) concentration of the compound. The experiment is classed as cell membranes. Conditions: Cavia porcellus, Membrane, target entry is the homologue from another species. The method in brief: as §2

For experiment [12], the target named is Mu-type opioid receptor (Cavia porcellus) (UniProt P97266). Kind of experiment: Compound was evaluated for the percent recovery of 1.0 nM of [3H]- DAGO binding to opioid receptor mu in un washed guinea pig brain membranes at 10(nM) concentration. The following applies: Membrane.
Chain of Mu-type opioid receptor (Cavia porcellus) (P97266 whole entry): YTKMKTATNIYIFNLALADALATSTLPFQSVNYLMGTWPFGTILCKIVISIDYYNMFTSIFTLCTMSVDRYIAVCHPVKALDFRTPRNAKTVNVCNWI
Experiment [13] deals with T1, Opioid receptors; mu/kappa/delta (Homo sapiens). Put plainly: Compound was evaluated for the percent recovery of 0.5 nM of [3H]- bremazocine binding to of total opioid receptor in unwashed guinea pig brain membranes at 50(nM) concentration of the compound. The experiment is classed as cell membranes. The following applies: Cavia porcellus, Membrane, target entry is the homologue from another species.

The target of experiment [14] is Delta-type opioid receptor (Homo sapiens) (UniProt P41143). Put plainly: Compound was evaluated for the percent recovery of 1.0 nM of [3H]- DPDPE binding to Opioid receptor delta 1 in guinea pig brain membranes at 17(nM) concentration protection by 1 uM Naloxone. The experiment is classed as cell membranes. The following applies: Cavia porcellus, Membrane, target entry is the homologue from another species. Put shortly:
as §3

The target of experiment [15] is Mu-type opioid receptor (Cavia porcellus) (UniProt P97266). Kind of experiment: Compound was evaluated for the percent recovery of 1.0 nM of [3H]- DAGO binding to opioid receptor mu in washed guinea pig brain membranes at 10(nM) concentration. The experiment is classed as cell membranes. Conditions: Membrane. The method in brief:
as §2

Chain of Kappa-type opioid receptor (P41144 whole entry): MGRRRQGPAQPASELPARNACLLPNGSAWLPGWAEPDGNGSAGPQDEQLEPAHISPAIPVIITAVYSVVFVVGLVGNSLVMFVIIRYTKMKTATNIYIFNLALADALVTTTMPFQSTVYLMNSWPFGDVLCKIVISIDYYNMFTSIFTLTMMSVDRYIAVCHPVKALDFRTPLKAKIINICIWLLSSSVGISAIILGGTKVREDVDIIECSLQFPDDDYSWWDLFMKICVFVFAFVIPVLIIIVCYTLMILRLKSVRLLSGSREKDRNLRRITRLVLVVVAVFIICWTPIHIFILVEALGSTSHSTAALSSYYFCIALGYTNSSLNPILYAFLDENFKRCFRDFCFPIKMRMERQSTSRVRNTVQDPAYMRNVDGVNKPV
Chain of Mu-type opioid receptor (P97266 whole entry): as the sequence (P97266 whole entry) above
Chain of Delta-type opioid receptor (Homo sapiens) (P41143 whole entry): as the sequence (P41143 whole entry, looked up) above

`Oc1ccc2c3c1O[C@H]1[C@H](OC[C@H]4CO4)CC[C@@]4(O)[C@@H](C2)N(CC2CC2)CC[C@]314`: the IC50 in experiment [1] is 0.017 µM; in experiment [2], 0.011 µM; in experiment [3] it was 0.0029 µM.
As for `Oc1ccc2c3c1O[C@H]1[C@H](OC[C@@H]4CO4)CC[C@@]4(O)[C@@H](C2)N(CC2CC2)CC[C@]314`, the % recovery was 10 in experiment [4], 79 in experiment [5] and 88 in experiment [6]. Besides, the IC50 in experiment [1] amounted to 0.017 µM; in [2], 0.012 µM; in experiment [3], 0.0035 µM.
Take `C=C1C[C@H](CO[C@@H]2CC[C@@]3(OC(C)=O)[C@H]4Cc5ccc(O)c6c5[C@@]3(CCN4CC3CC3)[C@H]2O6)OC1=O`: the % recovery in [4] stood at 27; in [5], 68; in experiment [7], 94; in [8] it was 10; in experiment [9], 49; in experiment [10] it was 86. Moreover, the % recovery in [6] was found to be 84. Also, the IC50 in experiment [1] was found to be 0.048 µM; in [2] it was 0.015 µM; in experiment [3], 0.0022 µM.
Turning to `C=C1C[C@@H](CO[C@@H]2CC[C@@]3(O)[C@H]4Cc5ccc(O)c6c5[C@@]3(CCN4CC3CC3)[C@H]2O6)OC1=O`, the IC50 in experiment [1] was 0.028 µM; in [2], 0.018 µM; in experiment [3], 0.0034 µM.
`C=C1C[C@H](CO[C@@H]2CC[C@@]3(O)[C@H]4Cc5ccc(O)c6c5[C@@]3(CCN4CC3CC3)[C@H]2O6)OC1=O` came in with a % recovery in experiment [7] of 88. Further, the IC50 in experiment [1] came to 0.044 µM; in experiment [2], 0.019 µM; in experiment [3] it was 0.0042 µM.
`C=C1C[C@@H](CO[C@@H]2CC[C@@]3(OC(C)=O)[C@H]4Cc5ccc(O)c6c5[C@@]3(CCN4CC3CC3)[C@H]2O6)OC1=O`: the % recovery in experiment [11] was found to be 54; in experiment [7] it was 55; in experiment [12] it was 21; in experiment [13], 20; in experiment [14], 71; in experiment [15], 71. Besides, the % recovery in experiment [6] came to 61. Also, the figures for the half-maximal inhibitory concentration (IC50) in experiment [1], in [2] and in [3] were 0.025 µM, 0.014 µM and 0.0028 µM, respectively.

The record behind these values is ChEMBL document CHEMBL1126090, “Electrophilic opioid ligands. Oxygen tethered alpha-methylene-gamma-lactone, acrylate, isothiocyanate, and epoxide derivatives of 6 beta-naltrexol” (J Med Chem, 1992).
